In all, about 62,000 compounds went through this assay and about 50 (0.08%) were called active.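 How the source made its calls: active means inhibition above 30% in each of the two pooled mixtures holding the compound, so the lower value exceeds 30%; inactive means the rest.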 Shown is part of a subset that was picked to be rich in actives.
assay: alternative complement pathway inhibitors, primary screen, biochemical, ELISA, human serum, orthogonally pooled compounds (AID 1235); settings: LPS-coated ELISA, C3 deposition, tested in compound mixtures, at 5 µM, stronger effect = higher value;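 further: 0% = serum in Mg-EGTA without compound and 100% = EDTA serum blank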
Method in brief: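 Test system: human serum complement alternative pathway, C3 deposition onto LPS / Medium: Mg2+-EGTA GVB++ buffer containing human serum at 1:15 dilution / Probe or stimulus: Plate-bound LPS / Times: 1 h at 37 °C / Signal: ELISA with HRP anti-human C3 antibody, TMB substrate, absorbance 450 nm / Measure: percent inhibition / Repeats: two pool placements per compound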

SMILES | inhibition
c1ccc(-n2ncc3c2ncn2c(C4CCCCC4)nnc32)cc1 | 14.3% (inactive)
CC(C)OCCCNC(=O)C1CC(=O)N(C2CCCCCCC2)C1 (centres undefined) | 16.3% (inactive)
CN(C(=O)COc1nnc(-c2cccs2)c(-c2cccs2)n1)c1ccccc1 | 7.72% (inactive)
Cn1c(SCc2c(F)cccc2Cl)nnc1-c1cnccn1 | -5.66% (inactive)
CCOC(=O)c1ccc(N2C(=O)CC(N3CCC(C(=O)OCC)CC3)C2=O)cc1 (centres undefined) | -0.58% (inactive)
CCOC(=O)c1sc(=S)n(-c2cccc(OC)c2)c1N | 5.37% (inactive)
O=C(CC(NCCN1CCOCC1)C(=O)O)Nc1cccc(Cl)c1 (centres undefined) | -2.21% (inactive)
CCS(=O)(=O)N1CCCC(C(=O)NCc2ccc(C)cc2)C1 (centres undefined) | 13.3% (inactive)
O=C(O)c1cccc2c1C(=O)N(C1CCCCC1)C2 | 16.2% (inactive)
Cc1cccc(N2CCN(C(=O)c3cc4c(=O)[nH]c5ccccc5c4n3C)CC2)c1C | 8.97% (inactive)
CCOC(=O)c1ccc(NC(=O)CSc2nnc(COc3ccccc3OC)n2C)cc1 | 7.25% (inactive)
COC(=O)c1ccc(N(CC(=O)NC2CCCC2)C(=O)CNC(=O)c2ccco2)cc1 | 13.6% (inactive)
Cc1ccn2cc(-c3nonc3C)cc2c1 | 17.2% (inactive)
CNC(=O)C1CC(=O)N(Cc2ccc3c(c2)OCO3)C(=Nc2ccc(F)cc2)S1 (centres undefined) | 13% (inactive)
CSc1nnc2c(n1)OC(c1cn(C)c3ccccc13)N(C(C)=O)c1ccccc1-2 (centres undefined) | 12.4% (inactive)
CC(C(=O)O)N1C(=O)c2cccc3cccc1c23 (centres undefined) | -0.13% (inactive)
Cc1cccc(N=C2NC(=O)CS2)c1C | 4.01% (inactive)
Cc1ccc(C2CC(c3cccc(Br)c3)n3nc(N)nc3N2)cc1 (centres undefined) | 11.6% (inactive)
CCOC(=O)C1(C(F)(F)F)N=C(N(C)C)OC(N(C)C)=N1 | 23.1% (inactive)
Cc1ccccc1CSc1nnc(-c2ccccn2)n1N | 12.7% (inactive)
OC(COc1ccccc1)Cn1cc(Br)cn1 (centres undefined) | 3.79% (inactive)
O=C(NCc1ccc2c(c1)OCO2)C1CCCN(S(=O)(=O)c2cccs2)C1 (centres undefined) | 7.05% (inactive)

SMILES | inhibition
COC(=O)N1CN(C(=O)OC)CN(C(=O)OC)C1 | 4.11% (inactive)
COc1cccc(NC(=O)c2ccccc2SC)c1 | 12.3% (inactive)
O=C(CSc1nc2ccccc2[nH]1)c1cccs1 | 12.6% (inactive)
COC(=O)C(C)n1cnc2c(nnn2-c2cccc(Cl)c2)c1=O (centres undefined) | 7.95% (inactive)
COC(=O)c1ccccc1NC(=O)CSc1ccccn1 | -0.725% (inactive)
Cc1csc(NC(=O)C2CCCN2C(=O)OCC(C)C)n1 (centres undefined) | -7.74% (inactive)
CCCSc1nc2c(c(=O)n(C)c(=O)n2C)n1Cc1ccc(C)cc1 | -3.43% (inactive)
CCN(CC)c1ccc(C(=O)OCC(=O)c2ccco2)cc1 | -18.9% (inactive)
CCCNC(=O)Nc1ccccc1C(=O)Nc1ccc(OC)cc1 | 6.47% (inactive)
CC1(C)CC(=O)C=C(NCc2ccncc2)C1 | -1.25% (inactive)
COc1ccccc1CNC(=O)C1CCN(S(C)(=O)=O)CC1 | 35.9% (active)
O=S(=O)(c1ccc(Sc2nnc3ccccn23)nc1)N1CCOCC1 | -7.45% (inactive)
N#C/C=C\Oc1ccc(Cl)cc1N | -1.31% (inactive)
FC(F)(F)c1nnc2sc(-c3ccco3)nn12 | 7.12% (inactive)
Cc1noc(C)c1CSc1nnc2ccc3ccccc3n12 | 9.95% (inactive)
COc1ccccc1-c1cc(C(=O)NCCCn2ccnc2)no1 | 1.27% (inactive)
COC(=O)C1=C(C)NC2=C(C(=O)c3ccccc32)C1c1ccc(-c2ccc(C(=O)O)cc2)o1 (centres undefined) | 7.73% (inactive)
COc1ccc(OC)c(S(=O)(=O)Nc2ccccc2F)c1 | 6.16% (inactive)
COc1ccc(-c2nnn(CC(=O)N(CCO)C(C(=O)NC3CCCC3)c3ccc(F)cc3)n2)cc1 (centres undefined) | 3.14% (inactive)
COc1ccc(-c2noc(-c3cccc(OC)c3OC)n2)cc1OC | 21.6% (inactive)
COC(=O)Cc1c(C)c2ccc(OCC(=O)NCc3ccc4c(c3)OCO4)cc2oc1=O | 4.91% (inactive)
COC(=O)Nc1ccc(S(=O)(=O)N(C)CC(F)(F)C(F)F)cc1 | 13.5% (inactive)

SMILES | inhibition
COc1ccc(OC)c(Nc2nc(-c3ccc(O)c(O)c3)cs2)c1 | 15.1% (inactive)
O=C(NCCc1ccccn1)c1ccc(COc2ccccc2)o1 | 13.5% (inactive)
CC(=O)C1C(c2cccc(Oc3ccccc3)c2)NC(=O)NC1(O)C(F)(F)F (centres undefined) | 6.73% (inactive)
COc1ccc(NC(=O)CCNC(=O)Cn2ccc3ccccc3c2=O)c(OC)c1 | 29.1% (inactive)
Cc1occc1C(=O)Nc1nnc(C2CCCCC2)s1 | 9.21% (inactive)
CCCN1CC=C2C(C#N)=C(N)C(C#N)(C#N)C(c3cc(OC)ccc3OC)C2C1 (centres undefined) | -5.21% (inactive)
CC12CCC(C(=O)N3CCN(c4ncccn4)CC3)(c3nc4ccccc4nc31)C2(C)C (centres undefined) | 20.7% (inactive)
C=CCN1C(=O)C(O)(CC(=O)c2ccc(Cl)cc2)c2ccccc21 (centres undefined) | 8.76% (inactive)
COCCNC(=O)c1snc2ccc(Cl)cc12 | -12.7% (inactive)
COc1cccc(Oc2ccc(N)cc2)c1 | 5.52% (inactive)
O=C(CSc1n[nH]c(-c2cccnc2)n1)Nc1ccnc2ccccc12 | -1.01% (inactive)
COc1ccc(C2C(C(=O)N3CCN(c4ccc(OC)cc4)CC3)c3ccccc3C(=O)N2C)cc1 (centres undefined) | 8.23% (inactive)
Cc1ccc(N2C(=O)CC(NCc3ccc4c(c3)OCO4)C2=O)cc1Cl (centres undefined) | 24.4% (inactive)
Cc1cccc(N(CC(O)CN(C)C)S(=O)(=O)c2ccccc2)c1 (centres undefined) | -22.7% (inactive)
CCN(c1ccc2c(c1)OCO2)S(=O)(=O)c1cc(Br)cc2c1N(C(=O)C1CC1)CC2 | -0.915% (inactive)
Cc1nc2nc(CSc3nc4ccccc4s3)cc(=O)n2[nH]1 | 8.57% (inactive)
Cc1ccc(C)c(N2CCN(C(=O)CCc3nc4ccccc4[nH]3)CC2)c1 | 18.5% (inactive)
CCOC(=O)c1cc2sccc2n1Cc1ccc(C#N)cc1 | 8.71% (inactive)
c1c2c(cc3sc(N4CCCCC4)nc13)OCCO2 | -3.86% (inactive)
CC(C)CCNC(=O)CN(C(=O)Cn1nnc(-c2ccc(F)cc2)n1)C1CCCC1 | 0.465% (inactive)

From PubChem BioAssay AID1235 (PCMD, 2008)
